Results: ChEMBL document CHEMBL1240527, “3'-Deoxy phosphoramidate dinucleosides as improved inhibitors of hepatitis C virus subgenomic replicon and NS5B polymerase activity” (J Med Chem, 2010)

Key:
[1] = Inhibition of HCV recombinant His6x-tagged NS5B Cdelta55 polymerase-mediated RNA synthesis expressed in Escherichia coli BL21(DE3) assessed as reduction of pppGpC accumulation after 15 mins; design: species or system Hepacivirus hominis
How it was run: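 Inhibitor range 0–1000 μM. Reaction started with 2 mM MnCl2, 1 mM MgCl2, 50 μM γ-32P-GTP and 100 μM CTP, then 15 min at 30 C. EDTA/formamide quench. pppGpC resolved on sequencing gel and quantified by phosphorimaging. IC50 fitted; at least three experiments.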

[2] = test system: Hepatitis C virus; assay: Antiviral activity against HCV1b infected in human HuH6 cells assessed as inhibition of viral RNA replication after 3 days by RT-PCR analysis; format: functional, organism-based, Hepacivirus hominis; conditions: genotype 1b, HuH-6, 72 h
How it was run: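 Huh-6 cells stably carrying a genotype 1b (Con1-derived) subgenomic HCV replicon, seeded 1.5 × 10^4 cells/well and incubated 24 h at 37 C, 5% CO2. Then exposed to serial dilutions from 0.025 to 65 μM (10 concentrations) in complete DMEM for 3 days. Lysates assayed for replicon RNA by real-time RT-qPCR against a neomycin-plasmid standard curve. EC50 is 50% RNA reduction versus untreated control, averaged over three independent experiments.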

[3] = Cytotoxicity against human HuH6 cells after 3 days by MTS/PMS method; format: cell-based
How it was run: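 Run in parallel with the replicon assay: Huh-6 genotype 1b replicon cells seeded 1.5 × 10^4/well, treated 24 h later with 0.025–65 μM compound in complete DMEM for 3 days at 37 C, 5% CO2. Cell number read by MTS/PMS. CC50 is the concentration giving 50% reduction in proliferation of exponentially growing cells versus untreated control.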

| IC50 [1] | EC50 [2] | Compound | CC50 at 72 h [3] |
| --- | --- | --- | --- |
| 121 µM |  | CO[C@@H]1[C@H](O[P@@](=O)(NCCCC(C(=O)O)C(=O)O)OC[C@@H]2C[C@@H](O)[C@H](n3ccc(N)nc3=O)O2)[C@@H](COP(=O)(O)O)O[C@H]1n1cnc2c(=O)[nH]c(N)nc21 |  |
| 18 µM | 3.6 µM | COCCOCCNP(=O)(OC[C@@H]1C[C@@H](O)[C@H](n2ccc(N)nc2=O)O1)O[C@H]1[C@@H](OC)[C@H](n2cnc3c(=O)[nH]c(N)nc32)O[C@@H]1COP(=O)(O)O (some centres undefined) | > 65 µM |
| 67 µM |  | CO[C@@H]1[C@H](OP(=O)(NCCCCCC(=O)O)OC[C@@H]2C[C@@H](O)[C@H](n3ccc(N)nc3=O)O2)[C@@H](CO)O[C@H]1n1cnc2c(=O)[nH]c(N)nc21 (some centres undefined) |  |
| 20.3 µM |  | CO[C@@H]1[C@H](O[P@@](=O)(NCCCOP(=O)(O)O)OC[C@@H]2C[C@@H](O)[C@H](n3ccc(N)nc3=O)O2)[C@@H](COP(=O)(O)O)O[C@H]1n1cnc2c(=O)[nH]c(N)nc21 |  |
| 19 µM |  | CO[C@@H]1[C@H](OP(=O)(NCCCC(C(=O)O)C(=O)O)OC[C@@H]2C[C@@H](O)[C@H](n3ccc(N)nc3=O)O2)[C@@H](CO)O[C@H]1n1cnc2c(=O)[nH]c(N)nc21 (some centres undefined) |  |
| 42 µM |  | COCCOCCN[P@](=O)(OC[C@@H]1C[C@@H](O)[C@H](n2ccc(N)nc2=O)O1)O[C@H]1[C@@H](OC)[C@H](n2cnc3c(=O)[nH]c(N)nc32)O[C@@H]1COP(=O)(O)O |  |
| 10 µM | 3.9 µM | CO[C@@H]1[C@H](OP(=O)(NCCCOP(=O)(O)O)OC[C@@H]2C[C@@H](O)[C@H](n3ccc(N)nc3=O)O2)[C@@H](COP(=O)(O)O)O[C@H]1n1cnc2c(=O)[nH]c(N)nc21 (some centres undefined) | > 65 µM |
| 64 µM |  | COCCOCCN[P@@](=O)(OC[C@@H]1C[C@@H](O)[C@H](n2ccc(N)nc2=O)O1)O[C@H]1[C@@H](OC)[C@H](n2cnc3c(=O)[nH]c(N)nc32)O[C@@H]1COP(=O)(O)O |  |
| 18.5 µM |  | CO[C@@H]1[C@H](O[P@](=O)(NCCCOP(=O)(O)O)OC[C@@H]2C[C@@H](O)[C@H](n3ccc(N)nc3=O)O2)[C@@H](COP(=O)(O)O)O[C@H]1n1cnc2c(=O)[nH]c(N)nc21 |  |
| 8 µM | 2.6 µM | CO[C@@H]1[C@H](OP(=O)(NCCCC(C(=O)O)C(=O)O)OC[C@@H]2C[C@@H](O)[C@H](n3ccc(N)nc3=O)O2)[C@@H](COP(=O)(O)O)O[C@H]1n1cnc2c(=O)[nH]c(N)nc21 (some centres undefined) | > 65 µM |
| 57 µM |  | CO[C@@H]1[C@H](O[P@](=O)(NCCCC(C(=O)O)C(=O)O)OC[C@@H]2C[C@@H](O)[C@H](n3ccc(N)nc3=O)O2)[C@@H](COP(=O)(O)O)O[C@H]1n1cnc2c(=O)[nH]c(N)nc21 |  |
| 26 µM |  | CO[C@@H]1[C@H](O[P@@](=O)(NCCCCCC(=O)O)OC[C@H]2O[C@@H](n3ccc(N)nc3=O)[C@H](O)[C@@H]2O)[C@@H](COP(=O)(O)O)O[C@H]1n1cnc2c(=O)[nH]c(N)nc21 |  |
| 34 µM | 1.7 µM | CO[C@@H]1[C@H](OP(=O)(NCCCCCC(=O)O)OC[C@@H]2C[C@@H](O)[C@H](n3ccc(N)nc3=O)O2)[C@@H](COP(=O)(O)O)O[C@H]1n1cnc2c(=O)[nH]c(N)nc21 (some centres undefined) | > 65 µM |
| 29 µM | 19.4 µM | COCCNP(=O)(OC[C@@H]1C[C@@H](O)[C@H](n2ccc(N)nc2=O)O1)O[C@H]1[C@@H](OC)[C@H](n2cnc3c(=O)[nH]c(N)nc32)O[C@@H]1COP(=O)(O)O (some centres undefined) | > 65 µM |
| 28 µM | 38 µM | COCCN[P@@](=O)(OC[C@H]1O[C@@H](n2ccc(N)nc2=O)[C@H](O)[C@@H]1O)O[C@H]1[C@@H](OC)[C@H](n2cnc3c(=O)[nH]c(N)nc32)O[C@@H]1COP(=O)(O)O | > 65 µM |
| 16 µM |  | CO[C@@H]1[C@H](O[P@](=O)(NCCCCCC(=O)O)OC[C@H]2O[C@@H](n3ccc(N)nc3=O)[C@H](O)[C@@H]2O)[C@@H](COP(=O)(O)O)O[C@H]1n1cnc2c(=O)[nH]c(N)nc21 |  |
| 83 µM |  | CO[C@@H]1[C@H](OP(=O)(NCCCCCC(=O)O)OC[C@H]2O[C@@H](n3ccc(N)nc3=O)[C@H](O)[C@@H]2O)[C@@H](COP(=O)(O)O)O[C@H]1n1cnc2c(=O)[nH]c(N)nc21 (some centres undefined) |  |
| 13 µM |  | CO[C@@H]1[C@H](O[P@](=O)(NCCCCCC(=O)O)OC[C@@H]2C[C@@H](O)[C@H](n3ccc(N)nc3=O)O2)[C@@H](COP(=O)(O)O)O[C@H]1n1cnc2c(=O)[nH]c(N)nc21 |  |
| 37 µM | 4.5 µM | COCCN[P@](=O)(OC[C@H]1O[C@@H](n2ccc(N)nc2=O)[C@H](O)[C@@H]1O)O[C@H]1[C@@H](OC)[C@H](n2cnc3c(=O)[nH]c(N)nc32)O[C@@H]1COP(=O)(O)O | > 65 µM |
| 21 µM |  | CO[C@@H]1[C@H](OP(=O)(NCCCOP(=O)(O)O)OC[C@@H]2C[C@@H](O)[C@H](n3ccc(N)nc3=O)O2)[C@@H](CO)O[C@H]1n1cnc2c(=O)[nH]c(N)nc21 (some centres undefined) |  |
| 140 µM | > 50 µM | COCCNP(=O)(OC[C@H]1O[C@@H](n2ccc(N)nc2=O)[C@H](O)[C@@H]1O)O[C@H]1[C@@H](OC)[C@H](n2cnc3c(=O)[nH]c(N)nc32)O[C@@H]1COP(=O)(O)O (some centres undefined) | > 65 µM |
| 9 µM |  | CO[C@@H]1[C@H](O[P@@](=O)(NCCCCCC(=O)O)OC[C@@H]2C[C@@H](O)[C@H](n3ccc(N)nc3=O)O2)[C@@H](COP(=O)(O)O)O[C@H]1n1cnc2c(=O)[nH]c(N)nc21 |  |
| 7 µM | 2.5 µM | COCCN[P@](=O)(OC[C@@H]1C[C@@H](O)[C@H](n2ccc(N)nc2=O)O1)O[C@H]1[C@@H](OC)[C@H](n2cnc3c(=O)[nH]c(N)nc32)O[C@@H]1COP(=O)(O)O | > 65 µM |
| 72 µM | 1.6 µM | COCCN[P@@](=O)(OC[C@@H]1C[C@@H](O)[C@H](n2ccc(N)nc2=O)O1)O[C@H]1[C@@H](OC)[C@H](n2cnc3c(=O)[nH]c(N)nc32)O[C@@H]1COP(=O)(O)O | > 65 µM |
